Data on six molecules can be found in ChEMBL document CHEMBL1129282, “High-affinity partial agonist imidazo[1,5-a]quinoxaline amides, carbamates, and ureas at the gamma-aminobutyric acid A/benzodiazepine receptor complex” (J Med Chem, 1996).

Calls of active or inactive are those of the source. Some results are limits rather than exact numbers.

Experiment [1] deals with T1, GABA-A receptor; alpha-1/beta-2/gamma-2 (Homo sapiens, UniProt P14867+P18507+P47870).
T1 sequence (P14867 whole entry): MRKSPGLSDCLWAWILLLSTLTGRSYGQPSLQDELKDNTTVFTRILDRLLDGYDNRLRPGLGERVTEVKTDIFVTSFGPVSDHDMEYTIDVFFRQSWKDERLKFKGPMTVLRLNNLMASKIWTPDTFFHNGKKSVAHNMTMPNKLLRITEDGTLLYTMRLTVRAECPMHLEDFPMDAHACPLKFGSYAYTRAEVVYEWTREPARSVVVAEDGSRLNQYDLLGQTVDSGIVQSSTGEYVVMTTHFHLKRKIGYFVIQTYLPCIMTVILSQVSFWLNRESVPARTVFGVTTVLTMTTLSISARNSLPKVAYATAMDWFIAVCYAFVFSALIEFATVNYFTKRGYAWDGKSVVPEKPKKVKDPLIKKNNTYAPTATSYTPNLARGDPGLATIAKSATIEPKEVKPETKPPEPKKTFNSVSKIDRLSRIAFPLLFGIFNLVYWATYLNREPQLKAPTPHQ
T1 sequence (P47870 whole entry): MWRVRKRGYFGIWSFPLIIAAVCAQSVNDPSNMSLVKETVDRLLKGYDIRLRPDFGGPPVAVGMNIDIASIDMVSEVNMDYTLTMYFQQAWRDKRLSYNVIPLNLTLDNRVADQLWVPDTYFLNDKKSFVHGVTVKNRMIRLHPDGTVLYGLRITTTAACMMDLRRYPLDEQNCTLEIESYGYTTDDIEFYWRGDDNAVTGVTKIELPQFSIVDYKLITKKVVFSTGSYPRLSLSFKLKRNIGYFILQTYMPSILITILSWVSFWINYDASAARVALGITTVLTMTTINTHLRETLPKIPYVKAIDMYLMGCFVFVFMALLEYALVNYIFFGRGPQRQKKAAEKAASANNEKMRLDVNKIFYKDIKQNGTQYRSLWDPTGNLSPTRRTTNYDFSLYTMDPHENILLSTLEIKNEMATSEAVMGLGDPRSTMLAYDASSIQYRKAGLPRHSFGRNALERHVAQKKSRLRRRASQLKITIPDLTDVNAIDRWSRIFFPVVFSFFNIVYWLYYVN
T1 sequence (P18507 whole entry): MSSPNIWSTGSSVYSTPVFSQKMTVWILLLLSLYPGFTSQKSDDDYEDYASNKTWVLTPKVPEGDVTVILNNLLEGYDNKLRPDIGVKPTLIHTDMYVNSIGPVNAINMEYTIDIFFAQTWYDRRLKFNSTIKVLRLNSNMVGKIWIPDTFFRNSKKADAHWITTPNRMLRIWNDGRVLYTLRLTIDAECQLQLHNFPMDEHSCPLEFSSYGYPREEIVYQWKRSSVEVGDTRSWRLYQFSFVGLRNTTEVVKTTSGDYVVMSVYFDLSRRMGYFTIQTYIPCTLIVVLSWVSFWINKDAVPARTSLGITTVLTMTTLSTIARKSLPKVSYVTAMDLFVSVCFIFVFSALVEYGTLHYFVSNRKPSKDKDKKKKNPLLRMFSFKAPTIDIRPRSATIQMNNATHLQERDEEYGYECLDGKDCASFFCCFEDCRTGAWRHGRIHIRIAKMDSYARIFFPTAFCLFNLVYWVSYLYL
Nature of the experiment: (§1) Displacement of [3H]Flunitrazepam from GABA-A receptor alpha-1-beta-2-gamma-2 subunits expressed in Sf9 cells.

Experiment [2] addresses GABA-A receptor; anion channel. Description: Inhibition of [3H]flunitrazepam binding to GABA-A receptor of rat cortical membranes. It counts as cell membranes, Membrane.
Experiment [3] deals with T2, GABA A receptor alpha-3/beta-2/gamma-2 (Homo sapiens, UniProt P18507+P34903+P47870).
T2 sequence (P47870 whole entry): T1 sequence (P47870 whole entry)
T2 sequence (P18507 whole entry): T1 sequence (P18507 whole entry)
T2 sequence (P34903 whole entry): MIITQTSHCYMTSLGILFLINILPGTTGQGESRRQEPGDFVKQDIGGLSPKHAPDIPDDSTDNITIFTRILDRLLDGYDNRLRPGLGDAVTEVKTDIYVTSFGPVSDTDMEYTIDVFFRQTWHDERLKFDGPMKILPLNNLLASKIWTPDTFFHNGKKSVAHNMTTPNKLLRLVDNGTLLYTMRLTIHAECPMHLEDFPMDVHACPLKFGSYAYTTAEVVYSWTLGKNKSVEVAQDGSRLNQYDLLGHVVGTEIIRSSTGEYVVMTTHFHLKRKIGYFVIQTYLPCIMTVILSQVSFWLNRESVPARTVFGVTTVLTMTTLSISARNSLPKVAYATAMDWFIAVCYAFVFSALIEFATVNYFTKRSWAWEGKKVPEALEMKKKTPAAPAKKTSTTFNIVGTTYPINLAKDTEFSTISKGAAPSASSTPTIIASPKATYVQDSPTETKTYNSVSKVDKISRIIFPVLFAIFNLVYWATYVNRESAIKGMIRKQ
Nature of the experiment: Displacement of [3H]flunitrazepam from GABA-A receptor alpha-3-beta-2-gamma-2 subunits expressed in Sf9 cells. The method, boiled down: (§2)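 Membranes from Sf-9 cells infected (MOI 3) with baculoviruses for α1, α3 or α6 plus β2 and γ2 subunits, harvested 60 h postinfection. Binding in normal saline with 6 nM [3H]flunitrazepam (α1, α3) or [3H]Ro 15-4513 (α6), 50 µg membrane protein, varying test ligand. Incubated 60 min at 4 °C, filtered, scintillation counted.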

Experiment [4] has as its system Mus musculus. Nature of the experiment: Ethanol potentiation activity was measured as loss of righting reflex in male CF-1 mice after oral administration. In kind it is functional.
In experiment [5] the test system is Mus musculus. Nature of the experiment: Ethanol potentiation activity was measured as loss of traction response in male CF-1 mice after oral administration. In kind it is functional.
Experiment [6] is filed under the species Mus musculus. Description: Acute electroshock physical dependence activity was evaluated; A=Active. It counts as functional, organism-based. In a few lines: (§3)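 Male CF-1 mice, 10/group, dosed sc twice daily (0800, and 1600 at twice the 0800 dose) for 3 days. 24 h after last dose, iv flumazenil 2.5 mg/kg in 5% aqueous N,N-dimethylacetamide. Electroshock seizure threshold (MA50) measured 5 min later versus saline-treated, flumazenil-injected controls. Compound scored active if threshold lowered beyond control interval.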

The subject of experiment [7] is Mus musculus. Description: In vivo antagonistic activity against benzodiazepine in mice after ip administration. In kind it is functional. The method, boiled down:
(§4)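 Male CF-1 mice injected ip simultaneously with triazolam 1 mg/kg and test compound starting at […], in 0.25% aqueous methyl cellulose. Loss of traction scored 15 min later. Absence of triazolam effect indicated antagonism; lower doses at 0.5 log intervals then tested to establish ED50.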

The test system of experiment [8] is Rattus norvegicus. Description: Antagonistic activity against metrazole-induced clonic convulsions in rat after ip injection. It counts as functional.
For experiment [9], the species on record is Rattus norvegicus. Nature of the experiment: In vitro [36Cl]-uptake in rat cerebrocortical synaptoneurosomes. In kind it is functional. More on the design: unit not given here. The method, boiled down:
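Rat cerebrocortical synaptoneurosomes (1 mg protein) preincubated 5 min at 30 °C, then mixed with medium containing 0.2 µCi Na36Cl/mL, 118 mM NaCl, 5 mM KCl, 1.8 mM MgSO4, 20 mM Hepes/Tris pH 7.0, ± drug (methanol ≤0.4%). Uptake stopped after 5 s with ice-cold buffer, rapid filtration, four washes, radioactivity counted.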

Experiment [10] has as its target GABA-A receptor; anion channel (Rattus norvegicus) (UniProt O09028+P15431+P18506+P18508+P19969+P20236+P23574+P23576+P28471+P28473+P30191+P62813+P63079+P63138+Q91ZM7+Q9ES14). To be noted: Brain, Brain membranes.
In experiment [11] the target is T1, GABA-A receptor; alpha-1/beta-2/gamma-2. Description: Displacement of [3H]flunitrazepam from GABA-A receptor alpha-1-beta-2-gamma-2 subunits expressed in Sf9 cells. The method, boiled down:
as §2

For experiment [12], the target named is GABA-A receptor alpha-1/beta-2/gamma-2 (Homo sapiens). Nature of the experiment: Binding affinity towards [3H]Fnz in alpha-1-beta-2-gamma-2 subtype was measured.
Experiment [13] addresses T3, GABA A receptor alpha-6/beta-2/gamma-2 (Homo sapiens, UniProt P18507+P47870+Q16445). Nature of the experiment: Displacement of [3H]Ro-154513 from GABA-A receptor alpha-6-beta-2-gamma-2 subunits expressed in Sf9 cells. In a few lines: as §2
Experiment [14] addresses T1, GABA-A receptor; alpha-1/beta-2/gamma-2. The experiment is described as §1. Also noted: species or system insect. The method, boiled down: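 Equilibrium competition binding on membranes from Sf-9 cells co-infected (MOI 3) with baculoviruses for α1, β2 and γ2 subunits, harvested 60 h postinfection. Assay in normal saline with 6 nM [3H]flunitrazepam, 50 µg membrane protein and varying test ligand concentrations. Incubated 60 min at 4 °C, filtered over glass fiber, washed four times with cold saline, then scintillation counted.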

Experiment [15] addresses T3, GABA A receptor alpha-6/beta-2/gamma-2. Description: Displacement of [3H]-Ro-15-4513 from GABA-A receptor alpha-6-beta-2-gamma-2 subunits expressed in Sf9 cells. In a few lines:
as §2

Experiment [16] is filed under the species Mus musculus. Description: Acute electroshock physical dependence activity was evaluated; IA=Inactive. In kind it is functional, organism-based. In a few lines: as §3
Experiment [17] deals with Mus musculus. Nature of the experiment: In vivo antagonistic activity against benzodiazepine in mice. It counts as functional. In a few lines: as §4
The species entered for experiment [18] is Mus musculus. Description: Ethanol potentiation was measured against LORR. It counts as functional. In a few lines:
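Male CF-1 mice given 7.5 mL/kg 50% aqueous ethanol orally with test compound sc simultaneously (in 0.25% aqueous methyl cellulose). After 30 min, scored for loss of traction (hindlimb placement on wire within 10 s) and loss of righting reflex (no righting within 10 s). Six mice/dose; active compounds retested at several doses for ED50.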

T3 sequence (Q16445 whole entry, one chain of several): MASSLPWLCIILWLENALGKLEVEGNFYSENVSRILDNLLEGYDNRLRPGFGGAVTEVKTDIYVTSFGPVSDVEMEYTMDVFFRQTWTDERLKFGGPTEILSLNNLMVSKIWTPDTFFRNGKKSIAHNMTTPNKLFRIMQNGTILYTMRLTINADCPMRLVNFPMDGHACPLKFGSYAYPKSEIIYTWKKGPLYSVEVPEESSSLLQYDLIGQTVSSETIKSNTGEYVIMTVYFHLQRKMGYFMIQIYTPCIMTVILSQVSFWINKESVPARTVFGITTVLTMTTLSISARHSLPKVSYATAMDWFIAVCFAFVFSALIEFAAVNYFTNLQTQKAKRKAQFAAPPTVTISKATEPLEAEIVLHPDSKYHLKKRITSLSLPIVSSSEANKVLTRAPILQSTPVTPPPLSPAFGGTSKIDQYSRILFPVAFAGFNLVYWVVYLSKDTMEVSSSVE

As to `O=C(N1CCOCC1)N1Cc2c(-c3noc(C4CC4)n3)ncn2-c2ccc(F)cc21`, the Ki in [1] worked out at 0.3 nM; in experiment [2] it was 0.68 nM; in experiment [3] it was 0.7 nM. Also, the median effective dose (ED50) in the experiment with Mus musculus [4] was over 30 mg/kg; with Mus musculus [5] it was 2 mg/kg; in the experiment with Mus musculus [7], 1 mg/kg; in the experiment with Rattus norvegicus [8], 6.2 mg/kg. In addition, in the experiment filed under Mus musculus [6], the A result was “Active”. Also, in the experiment listed under Rattus norvegicus [9], the 36Cl- uptake turned out to be 1.1. Besides, the [35S] TBPS shift in [10] was 0.96.

Turning to `O=C(N1CCOCC1)N1Cc2c(-c3noc(C4CC4)n3)ncn2-c2ccc(Cl)cc21`, the inhibition constant (Ki) in [11] came to 0.22 nM; in experiment [2], 2.3 nM; in [12], 2 nM. The same molecule showed a 36Cl- uptake in the experiment listed under Rattus norvegicus [9] of 1. Besides, in [10], the [35S] TBPS shift was 0.71.

Take `CC(=O)N1Cc2c(-c3noc(C4CC4)n3)ncn2-c2ccccc21`: the Ki in [11] stood at 2.7 nM; in experiment [13], 124 nM. The molecule also showed an ED50 in the experiment with Rattus norvegicus [8] of 35 mg/kg. The [35S] TBPS shift in experiment [10] was determined as 0.94.

`CCOC(=O)c1ncn2c1CN(C)C(=O)c1cc(N=[N+]=[N-])ccc1-2` [Ro-154513] showed a Ki in experiment [14] of 15 nM.

Consider `CC(C)n1c(=O)c2c(-c3noc(C4CC4)n3)ncn2c2ccccc21` [PANADIPLON], for which the Ki in experiment [1] came out at 3.5 nM; in [2] it was 1.6 nM; in experiment [3], 5.7 nM; in experiment [15] it was 603 nM. Also, the result in the experiment listed under Mus musculus [16] was inactive. Moreover, the 50% effective dose (ED50) was 1.7 mg/kg in the experiment with Mus musculus [17], 6.6 mg/kg in the experiment with Mus musculus [5], over 30 mg/kg in the experiment listed under Mus musculus [18] and 1.6 mg/kg in the experiment on Rattus norvegicus [8]. The molecule also returned a 36Cl- uptake in the experiment filed under Rattus norvegicus [9] of 0.04. Also, in experiment [10], the [35S] TBPS shift was determined as 0.06.

`CNC(=O)N1Cc2c(-c3noc(C4CC4)n3)ncn2-c2ccccc21` came in with a Ki in [2] of 2.8 nM. The ED50 came out at 11 mg/kg in the experiment with Mus musculus [4], 2.7 mg/kg with Mus musculus [5], 22 mg/kg in the experiment with Mus musculus [7] and 11 mg/kg with Rattus norvegicus [8]. Also, the result in the experiment filed under Mus musculus [6] was Active. The 36Cl- uptake in the experiment filed under Rattus norvegicus [9] is reported as 0.53. Moreover, the [35S] TBPS shift in experiment [10] is 0.95.
